# Screens: PubChem BioAssay, Johns Hopkins Ion Channel Center
# A selection: hits, their analogues and other compounds. The true share with any hit is near 3.5%.
# RGS4 inh = inhibitors of human RGS4 | B-score at 10 µM | HEK293 M3R/RGS4 inducible, Fluo-4 calcium flux; hits give high values; triggered by carbachol at its EC20 | P49798 | hit rate 0.45% among 310,000;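 active = B-score, a plate-corrected calcium signal, over three deviations above library mean, with baseline fluorescence within five deviations of library mean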;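 note: RGS4 expression induced by doxycycline in cells with stable M3 receptor; B-score is computed from the integrated fluorescence ratio over baseline after carbachol; higher B-score means a larger calcium signal and so more RGS4 inhibition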
# Target sequence (P49798 whole entry, looked up): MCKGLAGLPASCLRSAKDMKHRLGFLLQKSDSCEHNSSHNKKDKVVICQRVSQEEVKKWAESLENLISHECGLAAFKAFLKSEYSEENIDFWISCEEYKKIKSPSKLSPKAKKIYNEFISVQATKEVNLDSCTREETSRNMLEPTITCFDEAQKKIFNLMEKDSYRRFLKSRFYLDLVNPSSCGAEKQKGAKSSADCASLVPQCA
# MrgX1 antag = human MrgX1 receptor antagonism, primary screen; Q96LB2; MRGX1-HEK293 calcium flux, Fluo-4, BAM8-22 antagonism; hits give low values; B-score at 10 µM; hit rate 1.3% among 310,000; AID 588676;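 active = calcium-response B-score plate-corrected more than 3 library SD below zero, starting fluorescence within 5 deviations, no agonist response on first addition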;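 note: peak minus trough fluorescence over baseline after final BAM8-22 challenge near maximal dose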
# Target sequence (Q96LB2 whole entry, looked up): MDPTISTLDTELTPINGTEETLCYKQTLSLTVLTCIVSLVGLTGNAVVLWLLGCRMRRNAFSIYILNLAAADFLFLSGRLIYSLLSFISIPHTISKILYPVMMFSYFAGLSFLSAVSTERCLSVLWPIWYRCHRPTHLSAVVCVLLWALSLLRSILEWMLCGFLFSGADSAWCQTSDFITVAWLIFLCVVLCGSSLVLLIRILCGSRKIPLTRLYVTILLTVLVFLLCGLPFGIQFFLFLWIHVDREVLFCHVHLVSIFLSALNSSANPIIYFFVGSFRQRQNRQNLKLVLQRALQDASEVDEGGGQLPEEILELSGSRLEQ
# MrgX1 agonist = human MrgX1 receptor agonism, primary screen | Q96LB2 | MrgX1-HEK293 cells, Fluo-4 calcium fluorescence, agonist mode; hits give high values | B-score at 10 µM | hit rate 0.44% among 310,000 | AID 588627;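 active = calcium response B-score plate-corrected fluorescence ratio at least 3 library SD, with starting fluorescence B-score inside 5 SD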
#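 Test system: HEK293 cells stably expressing human MrgX1 receptor; Input: fifteen thousand cells per well; Dosing: compound delivered in addition one of three; Schedule: overnight seeding, then 1 h dark dye loading; Technique: Fluo-4 NW calcium fluorescence; Measure: B-scored fluorescence response ratio; Controls: positive and negative controls per plate.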
# RGS4 act = potentiators or activators of RGS4; HEK293 M3R/inducible RGS4, carbachol calcium flux Fluo4; hits give low values; B-score at 10 µM; hit rate 0.92% among 310,000;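 active = B-score of the integrated calcium signal more than 4 SD below the library mean, with starting fluorescence not abnormally high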;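 note: negative B-score means reduced calcium response which marks RGS4 activation or potentiation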
#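 Also added: carbachol at ECmax as muscarinic agonist stimulus; Assay system: HEK293 cells with stable M3R and inducible RGS4; Timing: overnight RGS4 induction, 30 min dye load 37 °C, 20 min compound RT; Measured by: Fluo4-AM (2 µM) calcium-flux fluorescence, kinetic read.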
# MrgX1 PAM = human MrgX1 positive allosteric modulation, primary screen; hit rate 0.63% among 310,000; MrgX1-HEK293, Fluo-4 calcium flux, FDSS; hits give high values; Q96LB2; AID 588675; B-score at 10 µM;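 active = plate-corrected calcium response at least 3 library SD above typical, normal starting fluorescence, not activating the receptor alone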;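 note: compound read alongside a low EC10 to EC30 dose of BAM8-22 agonist; peak minus trough fluorescence over baseline measured at the second addition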
# Numbers without * were called inactive; i = inactive; nt = no result given.
SMILES,RGS4 inh,MrgX1 antag,MrgX1 agonist,RGS4 act,MrgX1 PAM
O=C(Nc1nc(-c2ccccc2)cs1)c1ccccc1NS(=O)(=O)c1ccc(F)cc1,i,i,i,-7.2*,i
COc1ccc(C(=O)CSc2nnc(CCc3ccccc3)n2-c2ccccc2)cc1,i,-6.4*,i,i,i
CCCCCCCCCCOC(=O)Cn1c(COc2ccc(OC)cc2)[n+](C)c2ccccc21,i,-9.1*,i,-9.1*,i
CNC(=O)Nc1cc(C(F)(F)F)cc(C(F)(F)F)c1,i,i,i,i,i
CC1(C)CC(=O)C2=C(C1)OC1=C(C(=O)CC(C)(C)C1)C2c1cc([N+](=O)[O-])cc([N+](=O)[O-])c1O,i,i,i,i,i
COc1ccc(CNC(=O)C(OC(=O)c2ccco2)c2ccc(F)cc2)cc1 (stereo not given),i,i,i,i,i
Cc1cccc(N2CCN(C(=S)NCCc3ccccc3)CC2)c1C,i,i,i,i,i
CC(C)CN(C(=O)COC(=O)COc1ccc2ccccc2c1)c1c(N)n(Cc2ccccc2)c(=O)[nH]c1=O,i,-6.4*,i,i,i
CC1(C)CC(=O)C(C2=NC3(CCCCC3)Cc3ccccc32)=C(O)C1,i,i,i,i,i
c1cncc(CSc2nnc(-c3cccnc3)n2Cc2ccco2)c1,i,nt,nt,i,nt
O/C=c1\ccc2cccc3nc(C(F)(F)F)nc1c23,i,i,i,i,i
O=C1COc2ccc(S(=O)(=O)N3CCCC3)cc2N1,i,i,i,i,i
c1ccc(C2OC3c4cccc5cccc(c45)C3N2c2ccccc2)cc1 (stereo not given),i,i,34*,i,i
COc1ccc(/C=C/C(=O)C(C)(C)C)cc1OC,i,i,i,i,i
Cc1cc(C)cc(OCC(=O)Nc2cccc(-c3nnc(-c4ccco4)o3)c2)c1,i,i,i,-7.6*,i
O=C(COC(=O)C1(c2ccc(F)cc2)CCCC1)N1CCc2ccccc21,i,i,i,i,i
CN(C(=O)/C=C/c1ccc2c(c1)OCO2)c1ccccc1,i,i,i,i,9.1*
O=c1c(-c2ccc(O)cc2)coc2cc(O)ccc12,i,-7.8*,i,i,i
O=C1NC(c2ccco2)Nc2sc3c(c21)CCN(Cc1ccccc1)C3 (stereo not given),nt,i,30*,nt,i
Cc1ccc(Cl)cc1N1CCN(c2cccc[n+]2C)CC1,i,i,i,-7.3*,i
O=C(CSCc1ccccc1)Nc1ccc2c(c1)OCO2,i,i,i,i,i
Oc1cccc2c(NC(=S)Nc3ccc(SC(F)F)cc3)cccc12,i,-5.3*,i,i,i
CC(=O)NCCNC(=O)c1ccc(NC2=NC3CS(=O)(=O)CC3S2)cc1 (stereo not given),i,i,i,i,i
CC(C)[N+](C)(CCOC(=O)C1c2ccccc2Oc2ccccc21)C(C)C,i,i,i,-8.5*,i
CCOc1cc(CNc2ccc(OC)cc2)cc(Br)c1OCC(=O)NC(C)(C)C,i,i,i,i,i
SMILES,RGS4 inh,MrgX1 antag,MrgX1 agonist,RGS4 act,MrgX1 PAM
C=CCN(c1ccc(C(=O)Nc2ccc(NC(C)=O)cc2)cc1)S(C)(=O)=O,i,i,i,i,i
Cc1ccc(OCCn2c(=O)n(C)c3ccccc32)cc1,i,i,i,-7.2*,i
Cc1ccc(C(=O)N/N=C\c2ccc(OC(=O)c3cccc(F)c3)cc2)cn1,i,i,i,i,i
C=CCOc1cccc(C(=O)Nc2ncn[nH]2)c1,i,i,i,i,i
CCC(C)Sc1cccc(-c2nc3ccc(C)cn3c2NCc2ccccc2)c1 (stereo not given),i,i,i,-7.6*,i
Cc1cn(CCOc2ccc(Cl)cc2)c(=O)[nH]c1=O,i,i,i,i,i
CC1CC(C)CN(C(=O)c2ccc3c(c2NCCO)C(=O)c2ccccc2C3=O)C1 (stereo not given),i,i,i,i,14*
O=C(c1ccc([N+](=O)[O-])s1)N1CCCc2ccccc21,i,i,i,-7.7*,i
COc1ccc(-c2nc3ccccn3c2NC2CCCCC2)cc1SC1CCCCC1,i,i,i,-7.9*,i
Cc1nn(-c2ccccc2)c(C)c1NC(=O)COC(=O)CCc1ccccc1,i,i,i,i,i
CSc1ccc(CN(C)C(=O)C(c2ccccc2)c2ccccc2)cc1,i,i,i,i,i
Cc1nn2c3ccccc3n(CCN3CCCCC3)c2nc1=O,i,-6*,i,i,i
C/C(=N\NC(=O)CN1CCN(c2ccc(F)cc2)CC1)c1ccco1,i,i,i,i,i
NCC(O)(c1ccc(Cl)cc1)c1ccc(Cl)cc1,i,i,37*,i,i
O=C(Nc1ccc([N+](=O)[O-])cc1Cl)c1cc(Cl)ccc1O,nt,i,i,nt,i
CCC1=NN(C(=O)c2ccc(Cl)cc2)C(O)(c2ccc(C)cc2)C1 (stereo not given),i,i,i,i,7.3*
COc1cc(C(=O)Nc2nc(C)cc(C)n2)cc(OC)c1OC,i,i,i,i,i
Cc1ccc(N=C/C(C(=O)C(F)(F)F)=C(\O)c2ccco2)cc1Cl,i,i,i,i,i
CCC(C)Sc1ccc([C@H]2N[C@@](Cc3ccccc3)(C(=O)OC)[C@H]3C(=O)N(C)C(=O)[C@@H]23)cc1 (stereo not given in full),i,i,i,i,i
Cc1ccc2c(c1)N(C(=O)c1ccco1)C(C)(C)c1ssc(=S)c1-2,i,i,i,i,i
COc1ccc(N(C)C(=O)c2ccc3c(Cl)c4c(nc3c2)CCCC4)c(OC)c1,i,i,i,-7.1*,i
CCCc1sc(N/N=C/c2ccccn2)nc1-c1ccc(F)cc1,6.5*,i,i,i,i
NNC(=O)CCc1nc2ccccc2[nH]1,i,i,i,i,i
CCC(=O)Nc1cccc(C2=NOC3(C2)C[C@@H](C(N)=O)N(C(=O)COc2ccc(Cl)cc2)C3)c1 (stereo not given in full),i,i,i,i,8.9*
